Screens as filed in PubChem.
T cruzi inh = T. cruzi replication inhibition; T. cruzi beta-gal in NIH3T3, luminescence, 90 h; inhibition, % (no concentration beside the values); actives 1.4% (n = 300,000); AID 1885;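 active = mean inhibition across valid replicates above about 55%, limit read from the data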;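 also: signal also drops with host cell toxicity which is not excluded here; 0% = plate median of DMSO wells and 100% = zero luminescence signal; higher percent means less beta-gal luminescence so fewer parasites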
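assay system = mouse NIH/3T3 fibroblasts infected with β-gal-expressing T. cruzi Tulahuen C4 | input = 5,000 NIH/3T3 host cells per well | buffer or medium = DMEM plus 2% FBS | timing = 3 h host attachment, then at least 90 h co-culture | measured by = GalScreen luminescence, 60 min | evaluation = luminescence reflecting intracellular parasite burden, expressed as percent inhibition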
hiPSC survival = hiPSC single-cell survival enhancement | ATPlite luminescence; 100% = ROCK inhibitor wells, 0% = DMSO | survival enhancement, % at 20 µM | actives 0.044% (n = 360,000); in the data active = survival enhancement above about 18%;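 also: cells exposed to compounds for 16 hours before the ATP read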
Rev-erbA mod = Rev-erb alpha (human) modulation; P20393; Rev-erbα–FITC-DNA binding, fluorescence polarization, 90 min; activity, % at 10 µM; actives 0.79% (n = 370,000);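 active = activity above about 14%, limit read from the data; passing the limit was not always enough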;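 also: 0% = DMSO wells with 35 nM protein and 100% = DMSO wells with 750 nM protein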
Target sequence (P20393 whole entry, looked up): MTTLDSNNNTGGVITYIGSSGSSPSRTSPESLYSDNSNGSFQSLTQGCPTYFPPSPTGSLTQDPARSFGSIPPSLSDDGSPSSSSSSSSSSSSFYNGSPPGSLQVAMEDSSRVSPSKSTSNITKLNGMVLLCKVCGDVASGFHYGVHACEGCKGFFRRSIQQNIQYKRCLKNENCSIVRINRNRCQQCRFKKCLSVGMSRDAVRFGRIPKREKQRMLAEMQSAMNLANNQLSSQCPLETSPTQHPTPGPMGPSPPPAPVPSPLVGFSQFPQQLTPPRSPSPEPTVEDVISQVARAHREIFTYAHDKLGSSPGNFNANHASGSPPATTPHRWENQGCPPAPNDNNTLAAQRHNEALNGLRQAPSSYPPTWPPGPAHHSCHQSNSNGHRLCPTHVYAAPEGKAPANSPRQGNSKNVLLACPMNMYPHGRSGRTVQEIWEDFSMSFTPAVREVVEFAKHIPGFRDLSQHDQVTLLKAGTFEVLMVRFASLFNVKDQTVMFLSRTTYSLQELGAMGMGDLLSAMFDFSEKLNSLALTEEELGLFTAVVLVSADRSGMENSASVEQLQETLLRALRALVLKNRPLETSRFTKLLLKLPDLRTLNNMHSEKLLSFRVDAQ
H9c2 TAG inh = triacylglycerol accumulation inhibition; H9c2 cells, Nile Red lipid (TAG) fluorescence; cells loaded with 200 µM oleic acid; inhibition, % at 12.5 µM; actives 0.66% (n = 230,000); AID 651582;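 active = pattern-corrected inhibition of lipid staining of at least 50% with the nuclear-stain viability signal not falling by more than 50%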;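 also: 0% = DMSO wells and 100% = triacsin C control wells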
PG9 Ab binder = PG9 antibody binding by small molecule. inhibition, % at 6.7 µM. actives 0.43% (n = 360,000). TR-FRET gp120-PG9 antibody binding; in the data active = inhibition above about 8.5%
beta cell repl = inducers of beta-cell replication in MIN6 cells. actives 0.29% (n = 330,000). proliferation, % at 10 µM. MIN6 cells proliferation, ATPlite luminescence, 48 h; cells starved in 0.2% serum; 100% = growth in 10% serum;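 active = compounds whose signal lies at least 3.5 SD above the mean of all wells on their plate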;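 also: 0% = DMSO-treated cells in low-serum medium and 100% = 10% serum control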
Active calls of the source: *. A selection: hits, their analogues and other compounds. The true share with any hit is near 2.9%.

Results for OC(CNCCc1ccc(C(F)(F)F)cc1)COc1cccc2ccccc12 (centres undefined) ?
T cruzi inh: 60*; hiPSC survival: -3; Rev-erbA mod: 6; PG9 Ab binder: -1; beta cell repl: -6

How did CCCCCC(=O)NC(=S)Nc1ccc(NC(=O)c2ccco2)cc1 do in these assays?
T cruzi inh: -21; hiPSC survival: -1; Rev-erbA mod: 4; H9c2 TAG inh: 7; PG9 Ab binder: 0; beta cell repl: -3

How did O=C(c1cccc(C(F)(F)F)c1)C1CCCN(Cc2ccc(OCCO)cc2)C1 (centres undefined) do in these assays?
T cruzi inh: 63*; hiPSC survival: 0; Rev-erbA mod: 5; PG9 Ab binder: -1; beta cell repl: 1

Results for Cc1nc(CS(=O)(=O)c2ccccn2)sc1C(=O)NNC(=O)c1c(F)cccc1Cl ?
T cruzi inh: 2; hiPSC survival: 1; Rev-erbA mod: -4; H9c2 TAG inh: -18; PG9 Ab binder: 0; beta cell repl: -2

Results for Cc1ccc(C)c(NC(=O)COC(=O)c2c(-c3ccccc3)noc2C)c1 ?
hiPSC survival: 4; Rev-erbA mod: -5; H9c2 TAG inh: -14; PG9 Ab binder: -2

What do the screens show for `CCCCN(CCCC)S(=O)(=O)c1ccc(NC(=O)c2cccs2)cc1`?
T cruzi inh: 56*; hiPSC survival: 2; Rev-erbA mod: 3; PG9 Ab binder: 0; beta cell repl: -6

What do the screens show for `CCCN(CCC)C1=CC(=[N+]2CCCC2)CC(C)(C)C1`?
T cruzi inh: 60*; hiPSC survival: -2; Rev-erbA mod: 3; PG9 Ab binder: -1; beta cell repl: -3

Results for Cc1cc(O)ccc1N1C(=O)c2cccc3cc([N+](=O)[O-])cc(c23)C1=O ?
T cruzi inh: 67*; hiPSC survival: -1; Rev-erbA mod: -2; H9c2 TAG inh: -5; PG9 Ab binder: -3; beta cell repl: -3

What do the screens show for `COc1ccccc1Nc1nc(NCC2CCCO2)c2ccccc2n1` (centres undefined)?
T cruzi inh: 64*; hiPSC survival: -1; Rev-erbA mod: 5; H9c2 TAG inh: -5; PG9 Ab binder: -1; beta cell repl: -2

How did CC1(C)CC(=O)/C(=C\c2cccc([N+](=O)[O-])c2)C(C)(C)N1 do in these assays?
T cruzi inh: 5; hiPSC survival: 36*; Rev-erbA mod: -5; H9c2 TAG inh: 6; PG9 Ab binder: -2; beta cell repl: -4

How did Cc1ccc(C(C)C)c(OCC(=O)NC2CCN(C)CC2)c1 do in these assays?
T cruzi inh: 64*; hiPSC survival: 0; Rev-erbA mod: 0; PG9 Ab binder: -1; beta cell repl: -1

How did O=C(O)COCC(=O)Nc1ccc2c(c1)oc1ccccc12 do in these assays?
T cruzi inh: -23; hiPSC survival: 1; Rev-erbA mod: 1; PG9 Ab binder: -1; beta cell repl: -2

How did CN1CCN(CCOc2ccc(-c3ccccc3)cc2)CC1 do in these assays?
T cruzi inh: 43; hiPSC survival: 0; Rev-erbA mod: -1; H9c2 TAG inh: 1; PG9 Ab binder: 0; beta cell repl: -2

Results for CCN1CCCc2cc(CN(CCN3CCOCC3)C(=S)Nc3ccccc3OC)ccc21 ?
T cruzi inh: 57*; hiPSC survival: 0; Rev-erbA mod: -8; H9c2 TAG inh: -3; PG9 Ab binder: 0; beta cell repl: 0

What do the screens show for `Cc1cc(C)c(C)c(S(=O)(=O)N2CCN(C(=O)CCc3nc4ccccc4c(=O)[nH]3)CC2)c1C`?
T cruzi inh: -5; hiPSC survival: 0; Rev-erbA mod: 0; H9c2 TAG inh: 17; PG9 Ab binder: -4; beta cell repl: -3

How did CCOc1ccc(-c2cc(C(=O)NCc3cc(C(F)(F)F)cc(C(F)(F)F)c3)[nH]n2)c(C)c1 do in these assays?
hiPSC survival: 6; Rev-erbA mod: -10; H9c2 TAG inh: 9; PG9 Ab binder: 1

Results for COC(=O)c1c(NC(=O)CN2C(=O)NC3(CCC(C(C)(C)C)CC3)C2=O)sc2c1CCCCC2 (centres undefined) ?
T cruzi inh: 58*; hiPSC survival: 0; Rev-erbA mod: 13; H9c2 TAG inh: 15; PG9 Ab binder: 0; beta cell repl: -5
